The source made the active and inactive calls. The calls are words filed in the database; no cut-off is given here.
Tests used:
[1] = target: T1, Tyrosine-protein phosphatase non-receptor type 1 (Homo sapiens, UniProt P18031); assay: Inhibition of human N-terminal His6-tagged PTP1B catalytic domain (1 to 393 residues) expressed in Escherichia coli strain Rosetta2 (DE3) using DiFMUP as substrate preincubated for 10 mins followed by substrate addition and measured after 10 mins by fluorescence assay
T1 sequence (P18031 whole entry): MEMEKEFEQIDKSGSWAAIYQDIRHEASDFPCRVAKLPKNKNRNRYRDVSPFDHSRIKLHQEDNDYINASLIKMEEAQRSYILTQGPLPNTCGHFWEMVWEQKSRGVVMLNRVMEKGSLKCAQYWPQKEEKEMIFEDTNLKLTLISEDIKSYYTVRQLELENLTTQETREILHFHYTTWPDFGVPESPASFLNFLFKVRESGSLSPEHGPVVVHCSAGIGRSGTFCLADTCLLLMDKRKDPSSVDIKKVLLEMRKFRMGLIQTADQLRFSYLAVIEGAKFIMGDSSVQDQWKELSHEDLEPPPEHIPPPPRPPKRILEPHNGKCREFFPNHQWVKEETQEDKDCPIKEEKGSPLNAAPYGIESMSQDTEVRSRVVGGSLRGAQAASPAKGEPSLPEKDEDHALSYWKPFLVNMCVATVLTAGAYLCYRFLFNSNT
Procedure, shortened: (§1)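 Tag-cleaved, SEC-purified enzyme at 1 nM, preincubated 10 min with compound at 15 concentrations from 0–500 μM (5% DMSO final) in 25 mM Bis-Tris propane pH 7.5, 50 mM NaCl, 2 mM EDTA. DiFMUP added at each construct's Km (10, 7, 10, 9 μM for PTP1B1−298, PTP1B1−393, TCPTP1−296, TCPTP1−336). Read ex 358/em 455 nm continuously 10 min at 37 °C; triplicate; log(inhibitor)-response fit.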

[2] = target: T2, Tyrosine-protein phosphatase non-receptor type 2 (Homo sapiens, UniProt P17706); assay: Inhibition of human N-terminal His6-tagged TCPTP catalytic domain (1 to 336 residues) expressed in Escherichia coli strain Rosetta2 (DE3) using DiFMUP as substrate preincubated for 10 mins followed by substrate addition and measured after 10 mins by fluorescence assay; procedure, shortened: as §1
T2 sequence (P17706 whole entry): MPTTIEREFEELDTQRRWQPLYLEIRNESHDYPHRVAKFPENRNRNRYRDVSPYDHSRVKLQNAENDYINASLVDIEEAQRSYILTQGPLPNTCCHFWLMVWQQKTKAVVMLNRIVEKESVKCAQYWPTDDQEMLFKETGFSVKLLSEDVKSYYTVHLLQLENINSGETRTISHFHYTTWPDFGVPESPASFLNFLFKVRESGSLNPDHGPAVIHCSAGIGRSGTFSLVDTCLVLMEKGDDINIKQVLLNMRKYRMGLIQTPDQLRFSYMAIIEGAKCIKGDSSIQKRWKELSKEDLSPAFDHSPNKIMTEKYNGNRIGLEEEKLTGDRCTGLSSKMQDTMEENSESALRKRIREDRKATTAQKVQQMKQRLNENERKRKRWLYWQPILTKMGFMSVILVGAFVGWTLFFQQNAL

[3] = target: T3, Tyrosine-protein phosphatase non-receptor type 1 (Homo sapiens) (UniProt P18031); assay: Inhibition of human N-terminal His6-tagged PTP1B catalytic domain (1 to 393 residues) expressed in Escherichia coli strain Rosetta2 (DE3) at 500 uM using DiFMUP as substrate preincubated for 10 mins followed by substrate addition and measured after 10 mins by fluorescence assay
T3 sequence (whole entry): T1 sequence (P18031 whole entry)

[4] = target: T4, Tyrosine-protein phosphatase non-receptor type 2 (Homo sapiens) (UniProt P17706); assay: Inhibition of human N-terminal His6-tagged TCPTP catalytic domain (1 to 336 residues) expressed in Escherichia coli strain Rosetta2 (DE3) at 500 uM using DiFMUP as substrate preincubated for 10 mins followed by substrate addition and measured after 10 mins by fluorescence assay
T4 sequence (whole entry): T2 sequence (P17706 whole entry)

SMILES | IC50 [1] | IC50 [2] | inhibition [3] | inhibition [4]
Nc1ccc(NC(=O)C(=O)O)cc1 | 910 µM | 478 µM |  | 
CC1=C(CO)C(=O)O[C@@H]([C@@H](C)[C@H]2CC[C@H]3[C@@H]4C[C@H]5O[C@]56[C@@H](O)C=CC(=O)[C@]6(C)[C@H]4CC[C@]23C)C1 |  |  | inactive | inactive
Cc1c(O)c(O)cc2c1CC=C1[C@@]2(C)CC[C@@]2(C)[C@@H]3C[C@](C)(C(=O)O)CC[C@]3(C)CC[C@]12C |  |  | Active | Active

Reference: ChEMBL document CHEMBL4371044, “Celastrol Promotes Weight Loss in Diet-Induced Obesity by Inhibiting the Protein Tyrosine Phosphatases PTP1B and TCPTP in the Hypothalamus” (J Med Chem, 2018)
